These results are taken from ChEMBL document CHEMBL3286367, “Synthesis of new class of spirocarbocycle derivatives by multicomponent domino reaction and their evaluation for antimicrobial, anticancer activity and molecular docking studies” (2014).

Assay [1] has as its system Micrococcus luteus. The assay can be described thus: Antimicrobial activity against Micrococcus luteus MTCC 106 assessed as absence of visible growth after 48 to 72 hrs. The class given is functional.
Assay [2] relates to Klebsiella aerogenes. In words: Antimicrobial activity against Enterobacter aerogenes MTCC 111 assessed as zone of inhibition at 1 mg/disc after 24 hrs incubation by disc diffusion assay. Format: functional. The method in brief: (§1)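 Inocula grown in Mueller Hinton broth for 24 h at 37 °C and swabbed onto Mueller Hinton agar. Discs carried 1 mg compound each and stood 30 min at room temperature before 24 h incubation at 37 °C. Solvent as negative control. Inhibition zones recorded in mm; experiment done twice.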

For assay [3], the system named is Salmonella typhimurium. The assay can be described thus: Antimicrobial activity against Salmonella typhimurium MTCC 1251 assessed as absence of visible growth after 48 to 72 hrs. Format: functional, Salmonella enterica subsp. enterica serovar Typhimurium. Particulars: Salmonella enterica.
The test system of assay [4] is Staphylococcus aureus. In words: Antimicrobial activity against methicillin-resistant Staphylococcus aureus assessed as absence of visible growth after 48 to 72 hrs. Format: functional. In a few lines: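 Broth two-fold serial dilution in 96-well plates, 1000 to 7.81 µg/mL, compound dissolved in DMSO (2%). Inoculum grown in Mueller Hinton broth 24 h at 37°C. Streptomycin positive control. 5 µl of tested broth plated on MHA; MIC is the lowest concentration inhibiting visible growth on agar.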

Assay [5] has as its system Micrococcus luteus. The assay can be described thus: Antimicrobial activity against Micrococcus luteus MTCC 106 assessed as zone of inhibition at 1 mg/disc after 24 hrs incubation by disc diffusion assay. Format: functional. The method in brief: as §1
For a further assay, the system named is Malassezia pachydermatis. In words: Antifungal activity against Malassezia pachydermatis assessed as zone of inhibition at 1 mg/disc after 48 hrs incubation by disc diffusion assay. Format: functional. In a few lines: (§2)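 Disc diffusion on Mueller Hinton agar with swabbed cultures, 1 mg compound per disc. Discs stood 30 min at room temperature for diffusion, then plates incubated 48 h at 28 °C. Solvent as negative control. Yeast pre-grown in Sabouraud dextrose broth at 28 °C for 48-72 h; filamentous fungal spores came from SDA slants grown 10 days at 28 °C. Zone diameters in mm; run twice.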

In assay [6] the test system is Staphylococcus epidermidis. The assay can be described thus: Antimicrobial activity against Staphylococcus epidermidis MTCC 3615 assessed as absence of visible growth after 24 hrs.
The test system of assay [7] is Salmonella typhimurium. The assay can be described thus: Antimicrobial activity against Salmonella typhimurium MTCC 1251 assessed as zone of inhibition at 1 mg/disc after 24 hrs incubation by disc diffusion assay. Format: functional, Salmonella enterica subsp. enterica serovar Typhimurium. In a few lines:
as §1

Another assay deals with Candida albicans. In words: Antifungal activity against Candida albicans MTCC 227 assessed as zone of inhibition at 1 mg/disc after 48 hrs incubation by disc diffusion assay. The class given is functional. The method in brief: as §2
The test system of assay [8] is Shigella flexneri. In words: Antimicrobial activity against Shigella flexneri MTCC 1457 assessed as zone of inhibition at 1 mg/disc after 24 hrs incubation by disc diffusion assay. Format: functional. In a few lines: as §1
Assay [9] concerns Staphylococcus aureus. In words: Antimicrobial activity against methicillin-resistant Staphylococcus aureus assessed as zone of inhibition at 1 mg/disc after 24 hrs incubation by disc diffusion assay. Format: functional. In a few lines: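 Inoculum grown in Mueller Hinton broth 24 h at 37°C, swabbed onto Mueller Hinton agar and dried 10 min. Discs loaded at 1 mg/disc, then 30 min at room temperature for diffusion. Plates incubated 24 h at 37°C. Solvent negative control; streptomycin positive control. Zone of inhibition read in mm; experiment done twice.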

Assay [10] concerns Klebsiella pneumoniae. The assay can be described thus: Antimicrobial activity against Klebsiella pneumonia MTCC 109 assessed as absence of visible growth after 24 hrs.
For assay [11], the system named is Klebsiella aerogenes. In words: Antimicrobial activity against Enterobacter aerogenes MTCC 111 assessed as absence of visible growth after 48 to 72 hrs. Format: functional.
Assay [12] relates to Klebsiella pneumoniae. In words: Antimicrobial activity against Klebsiella pneumonia MTCC 109 assessed as zone of inhibition at 1 mg/disc after 24 hrs incubation by disc diffusion assay. The class given is functional. In a few lines:
as §1

For assay [13], the system named is Staphylococcus aureus. The assay can be described thus: Antimicrobial activity against Staphylococcus aureus MTCC 96 assessed as zone of inhibition at 1 mg/disc after 24 hrs incubation by disc diffusion assay. Format: functional. In a few lines:
as §1

The subject of assay [14] is Proteus vulgaris. The assay can be described thus: Antimicrobial activity against Proteus vulgaris MTCC 1771 assessed as zone of inhibition at 1 mg/disc after 24 hrs incubation by disc diffusion assay. Format: functional. In a few lines: as §1
Assay [15] concerns Proteus vulgaris. In words: Antimicrobial activity against Proteus vulgaris MTCC 1771 assessed as absence of visible growth after 48 to 72 hrs. The class given is functional.
The subject of assay [16] is Staphylococcus aureus. In words: Antimicrobial activity against Staphylococcus aureus MTCC 96 assessed as absence of visible growth after 48 to 72 hrs. Format: functional.
The subject of assay [17] is Staphylococcus epidermidis. The assay can be described thus: Antimicrobial activity against Staphylococcus epidermidis MTCC 3615 assessed as zone of inhibition at 1 mg/disc after 24 hrs incubation by disc diffusion assay. Format: functional. In a few lines: as §1
Assay [18] relates to Shigella flexneri. The assay can be described thus: Antimicrobial activity against Shigella flexneri MTCC 1457 assessed as absence of visible growth after 24 hrs.

≈ marks a conversion by molar mass, not a printed value. Calls of active or inactive are those of the source. The calls are words filed in the database; no cut-off is given here.

For `N#CC1=C(N)C2(C(=O)c3ccccc3C2=O)[C@@H](c2cccs2)[C@@H]2CCCC=C12` (relative stereo), the MIC with Micrococcus luteus [1] came out at 250 µg/mL (≈ 647 µM); with Salmonella typhimurium [3] it was 125 µg/mL (≈ 323 µM); with Staphylococcus aureus [4], 125 µg/mL (≈ 323 µM); in [6], 250 µg/mL (≈ 647 µM); in the assay on Klebsiella pneumoniae [10], 250 µg/mL (≈ 647 µM); with Klebsiella aerogenes [11], 250 µg/mL (≈ 647 µM). Besides, the MIC with Proteus vulgaris [15] was 62.5 µg/mL (≈ 162 µM); in the assay on Staphylococcus aureus [16], 250 µg/mL (≈ 647 µM); in the assay on Shigella flexneri [18], 62.5 µg/mL (≈ 162 µM). Moreover, the “inhibition zone (IZ)” value was found to be 15 mm in the assay with Klebsiella aerogenes [2]; 10 mm in the assay with Micrococcus luteus [5]; 11 mm in the assay with Malassezia pachydermatis; 16 mm with Salmonella typhimurium [7]; 10 mm with Candida albicans; 24 mm with Shigella flexneri [8]. In addition, the “inhibition zone (IZ)” value stood at 18 mm with Staphylococcus aureus [9]; 14 mm with Klebsiella pneumoniae [12]; 10 mm with Staphylococcus aureus [13]; 22 mm with Proteus vulgaris [14]; 12 mm in assay [17].
As for `N#CC1=C(N)C2(C(=O)c3ccccc3C2=O)[C@@H](c2ccccc2F)[C@@H]2CCC=C12` (relative stereo), the MIC was determined as 250 µg/mL (≈ 650 µM) in the assay with Micrococcus luteus [1]; 250 µg/mL (≈ 650 µM) in the assay with Salmonella typhimurium [3]; 125 µg/mL (≈ 325 µM) in the assay with Staphylococcus aureus [4]; 125 µg/mL (≈ 325 µM) in assay [6]; 250 µg/mL (≈ 650 µM) in the assay with Klebsiella pneumoniae [10]; 250 µg/mL (≈ 650 µM) with Klebsiella aerogenes [11]. The MIC with Proteus vulgaris [15], in the assay on Staphylococcus aureus [16] and in the assay with Shigella flexneri [18] was 250 µg/mL (≈ 650 µM) each time. In addition, the “inhibition zone (IZ)” value was found to be 15 mm in the assay with Klebsiella aerogenes [2]; 12 mm in the assay with Micrococcus luteus [5]; 12 mm in the assay with Salmonella typhimurium [7]; 10 mm in the assay with Shigella flexneri [8]; 16 mm in the assay on Staphylococcus aureus [9]; 15 mm in the assay on Klebsiella pneumoniae [12]. The figures for the “inhibition zone (IZ)” value (in the assay with Staphylococcus aureus [13]; in the assay on Proteus vulgaris [14]; in assay [17]) were 14 mm, 14 mm and 17 mm, respectively. Besides, the inhibition result with Malassezia pachydermatis and in the assay on Candida albicans was “inactive” in each case.
In the case of `N#CC1=C(N)C2(C(=O)c3ccccc3C2=O)[C@@H](c2cccc3ccccc23)[C@@H]2CCCC=C12` (relative stereo), the MIC with Micrococcus luteus [1] came out at 62.5 µg/mL (≈ 145 µM); in the assay on Salmonella typhimurium [3] it was 125 µg/mL (≈ 290 µM); with Staphylococcus aureus [4], 62.5 µg/mL (≈ 145 µM); in assay [6], 125 µg/mL (≈ 290 µM); with Klebsiella pneumoniae [10] it was 125 µg/mL (≈ 290 µM); in the assay on Klebsiella aerogenes [11] it was 125 µg/mL (≈ 290 µM). The MIC in the assay with Proteus vulgaris [15] was 125 µg/mL (≈ 290 µM); with Staphylococcus aureus [16], 250 µg/mL (≈ 581 µM); with Shigella flexneri [18], 62.5 µg/mL (≈ 145 µM). Besides, the “inhibition zone (IZ)” value worked out at 17 mm with Klebsiella aerogenes [2]; 22 mm in the assay with Micrococcus luteus [5]; 9 mm in the assay with Malassezia pachydermatis; 18 mm in the assay with Salmonella typhimurium [7]; 10 mm in the assay with Candida albicans; 21 mm in the assay on Shigella flexneri [8]. For the same compound, the “inhibition zone (IZ)” value in the assay on Staphylococcus aureus [9] is reported as 21 mm; in the assay on Klebsiella pneumoniae [12], 17 mm; with Staphylococcus aureus [13], 12 mm; in the assay on Proteus vulgaris [14], 19 mm; in assay [17], 15 mm.
